Assay [1] can be described thus: Antiproliferative activity against human H460 cells assessed as inhibition of cell growth after 72 hrs by MTT method. The settings on record: NCI-H460, 72 h. The assay is classed as functional, cell-based. An outline of the steps:
(§1)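 Tumor cells seeded in 100 µL suspension, 24 h preincubation at 37 °C, 5% CO2. Serial dilutions of compound then added for 72 h; DMSO controls at 0.5% final. Surviving cells quantified by MTT, OD read at 492/620 nm. IC50 is the concentration giving 50% growth inhibition, taken from dose-response curves of a triplicate experiment.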
(In general: Formazan colour is commonly taken as a measure of viable cells.)

In another assay the test system is HepG2. In words: Antiproliferative activity against human HepG2 cells assessed as inhibition of cell growth after 72 hrs by MTT method. The assay is classed as functional, cell-based. The settings on record: HepG2, 72 h. An outline of the steps:
as §1

The test system of a further assay is MDA-MB-453. The experiment in a line: Antiproliferative activity against human MDA-MB-453 cells assessed as inhibition of cell growth after 72 hrs by MTT method. The assay is classed as functional, cell-based. The settings on record: MDA-MB-453, 72 h. An outline of the steps:
as §1

The nature of assay [2]: Antiproliferative activity against human PC3 cells assessed as inhibition of cell growth after 72 hrs by MTT method. The settings on record: PC-3, 72 h. In kind it is functional, cell-based. An outline of the steps: as §1
The next assay relates to MCF7. The experiment in a line: Antiproliferative activity against human MCF7 cells assessed as inhibition of cell growth after 72 hrs by MTT method. In kind it is functional, cell-based. The settings on record: MCF7, 72 h. Put shortly: as §1
For the next assay, the system named is HEK293. In words: Antiproliferative activity against human HEK293 cells assessed as inhibition of cell growth after 72 hrs by Alamar Blue method. In kind it is cell-based. The settings on record: HEK293, 72 h. Put shortly: (§2)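 Non-tumor cells seeded at 3.5 × 10³ cells/mL, 100 µL each, preincubated 24 h at 37 °C, 5% CO2. Serial dilutions then added for 72 h; DMSO controls at 0.5% final. Surviving cells measured by Alamar Blue, OD read at 492/620 nm. IC50 from a triplicate experiment.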
For orientation: Resazurin is reduced to fluorescent resorufin, in cell work by metabolically active cells.

Assay [3] is described as follows: Antiproliferative activity against human H1299 cells assessed as inhibition of cell growth after 72 hrs by MTT method. The assay is classed as functional, cell-based. The settings on record: NCI-H1299, 72 h. Put shortly: as §1
The nature of assay [4]: Antiproliferative activity against human LO2 cells assessed as inhibition of cell growth after 72 hrs by Alamar Blue method. The assay is classed as cell-based. The settings on record: L02, 72 h. Put shortly:
as §2

Assay [5] is described as follows: Antiproliferative activity against human COLO205 cells assessed as inhibition of cell growth after 72 hrs by MTT method. In kind it is functional, cell-based. The settings on record: COLO 205, 72 h. Put shortly: as §1
For a further assay, the system named is SW480. The experiment in a line: Antiproliferative activity against human SW480 cells assessed as inhibition of cell growth after 72 hrs by MTT method. The assay is classed as functional, cell-based. The settings on record: SW480, 72 h. Put shortly: as §1
Another assay deals with A-375. The experiment in a line: Antiproliferative activity against human A375 cells assessed as inhibition of cell growth after 72 hrs by MTT method. The assay is classed as functional, cell-based. The settings on record: A-375, 72 h. An outline of the steps: as §1
A further assay deals with NCI-H522. In words: Antiproliferative activity against human NCI-H522 cells assessed as inhibition of cell growth after 72 hrs by MTT method. In kind it is functional, cell-based. The settings on record: NCI-H522, 72 h. An outline of the steps:
as §1

SMILES strings stand for the structures.

As usually defined, the IC50 is the midpoint of a concentration-inhibition curve.

Take `CN(C)C(=S)SCC(CSC(=S)N(C)C)C(=O)c1c(-c2ccccc2)nn2ncccc12`: the IC50 in assay [1] worked out at 58.2 µM.

Turning to `CN(C)C(=S)SCC(CSC(=S)N(C)C)C(=O)c1cccnc1`, the IC50 in [1] worked out at 0.87 µM.

Consider `COc1ccccc1C(=O)C(CSC(=S)N(C)C)CSC(=S)N(C)C`, for which, in assay [1], the IC50 was 0.81 µM.

Take `O=C(c1cnc2ccccc2c1)C(CSC(=S)N1CCCCC1)CSC(=S)N1CCCCC1`: in [1], the IC50 was 4.65 µM.

Turning to `O=C(c1cnc2ccccc2c1)C(CSC(=S)N1CCOCC1)CSC(=S)N1CCOCC1`, in assay [1], the IC50 came out at 0.58 µM.

Consider `CN(C)C(=S)SCC(CSC(=S)N(C)C)C(=O)c1ccc(F)cc1`, for which the IC50 in assay [1] stood at 1.21 µM.

On to `CN1CCN(C(=S)SCC(CSC(=S)N2CCN(C)CC2)C(=O)c2cnc3ccccc3c2)CC1`, for which the IC50 in assay [1] turned out to be 2.51 µM.

As to `CN(C)C(=S)SCC(CSC(=S)N(C)C)C(=O)c1cc2ccccc2oc1=O`, in assay [1], the IC50 stood at 0.66 µM.

`CC(=O)C(CSC(=S)N(C)C)CSC(=S)N(C)C`: the IC50 in assay [1] was found to be 0.89 µM.

Take `CN(C)C(=S)SCC(CSC(=S)N(C)C)C(=O)c1ccc[nH]1`: the IC50 in assay [1] is 97.3 µM.

For the compound `CN(C)C(=S)SCC(CSC(=S)N(C)C)C(=O)c1ccccc1F`, the IC50 in assay [1] is 0.92 µM.

For `CN(C)C(=S)SCC(CSC(=S)N(C)C)C(=O)c1nccs1`, the IC50 in [1] amounted to 0.84 µM.

As for `CN(C)C(=S)SCC(CSC(=S)N(C)C)C(=O)c1ccc(O)cc1`, in assay [1], the IC50 is 30 µM.

In the case of `CN(C)C(=S)SCC(CSC(=S)N(C)C)C(=O)c1cnn2ccccc12`, in assay [1], the IC50 is 31.5 µM.

For `CN(C)C(=S)SCC(CSC(=S)N(C)C)C(=O)c1ccc2c(c1)ncn2-c1ccccc1`, in assay [1], the IC50 is 2.2 µM.

As to `Cc1nc2ccccn2c1C(=O)C(CSC(=S)N(C)C)CSC(=S)N(C)C`, in [1], the IC50 turned out to be 151 µM.

Take `O=C(c1cnc2ccccc2c1)C(CSC(=S)N1CCSCC1)CSC(=S)N1CCSCC1`: in [1], the IC50 worked out at 125 µM.

Consider `CN(C)C(=S)SCC(CSC(=S)N(C)C)C(=O)c1cnn2ncccc12`, for which the IC50 in assay [1] is 4.55 µM.

Turning to `CN(C)C(=S)SCC(CSC(=S)N(C)C)C(=O)c1ccc(OCc2ccccc2)cc1`, in assay [1], the IC50 amounted to 9.77 µM.

In the case of `CN(C)C(=S)SCC(CSC(=S)N(C)C)C(=O)c1c(-c2ccccc2)nn2ccccc12`, the IC50 in [1] was 4.09 µM.

As for `CN(C)C(=S)SCC(CSC(=S)N(C)C)C(=O)c1cnc2ccccc2c1`, the IC50 with HepG2 was 0.054 µM; in the assay on MDA-MB-453, 0.162 µM; in [2] it was 0.431 µM; in the assay on MCF7, 0.023 µM; in the assay on HEK293, 10.8 µM; in assay [3], 0.622 µM. Moreover, the IC50 was 13.1 µM in assay [4]; 0.325 µM in [5]; 0.476 µM in assay [1]; 6.35 µM in the assay with SW480; 0.439 µM with A-375; 0.139 µM in the assay on NCI-H522.

`CCN(CC)C(=S)SCC(CSC(=S)N(CC)CC)C(=O)c1cnc2ccccc2c1`: in assay [1], the IC50 came to 5.16 µM.

Regarding `CN(C)C(=S)SCC(CSC(=S)N(C)C)C(=O)c1cnc2ccccn12`, the IC50 in assay [1] came out at 13 µM.

Turning to `CN(Cc1cccnc1)C(=S)SCC(CSC(=S)N(C)Cc1cccnc1)C(=O)c1cnc2ccccc2c1`, the half-inhibitory concentration (IC50) in assay [1] is 1 µM.

Consider `CN(C)C(=S)SCC(CSC(=S)N(C)C)C(=O)c1ccccc1`, for which, in assay [1], the IC50 was 1.93 µM.

On to `CN(C)C(=S)SCC(CSC(=S)N(C)C)C(=O)c1csc2ccccc12`, for which the IC50 in assay [1] was found to be 0.85 µM.

In the case of `O=C(c1cnc2ccccc2c1)C(CSC(=S)N1CCCC1)CSC(=S)N1CCCC1`, in [1], the IC50 is 0.79 µM.

As for `COc1cccc(C(=O)C(CSC(=S)N(C)C)CSC(=S)N(C)C)c1`, the IC50 in assay [1] turned out to be 1.24 µM.

The record behind these values is ChEMBL document CHEMBL3414529, “Discovery and optimization of novel dual dithiocarbamates as potent anticancer agents” (Eur J Med Chem, 2015).
